For one assay, the system named is HT-3. As to the kind of experiment: Cytotoxicity against human HT-3 cells after 6 days by MTT assay. It counts as functional. Particulars: for EC50: Homo sapiens, HT-3, 144 h, read-out: ED50 (the source's name). An outline of the steps: (§1)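 Cells kept in DMEM with 10% FBS, 2 mM L-glutamine, penicillin and streptomycin. 1-3 × 10^3 cells/100 µL, attached 6 h, then fresh medium with a concentration series for 6 days at 37 °C in CO2, plus 10 mM HEPES pH 7.3. MTT (1 mg/mL in PBS) added for 4 h, formazan dissolved in DMSO, A550 read.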

Assay [1] can be described thus: Cytotoxicity against human PLC/PRF/5 cells after 6 days by MTT assay. Particulars: PLC-PRF-5, 144 h, read-out: ED50 (the source's name). Type of assay: functional. A digest of the protocol:
as §1
On the technique in general: Formazan colour is commonly taken as a measure of viable cells.

The subject of the next assay is 212 (Mus musculus). Kind of assay: Cytotoxicity against mouse 212 cells after 6 days by MTT assay. Particulars: 144 h, read-out: ED50 (the source's name).
For a further assay, the system named is T-24. Kind of assay: Cytotoxicity against human T24 cells after 6 days by MTT assay. Type of assay: functional. The note with it: T-24, 144 h, read-out: ED50 (the source's name). A digest of the protocol: as §1
A further assay has as its system SiHa. Kind of assay: Cytotoxicity against human SiHa cells after 6 days by MTT assay. Type of assay: functional. Particulars: for EC50: Homo sapiens, SiHa, 144 h, read-out: ED50 (the source's name). An outline of the steps: as §1
A further assay has as its system Ca-Ski. Kind of assay: Cytotoxicity against human CaSki cells after 6 days by MTT assay. It counts as functional. The note with it: 144 h, read-out: ED50 (the source's name). An outline of the steps: as §1

Values after ≈ are worked out from the molar mass of the structure shown. *1 amine or outer side, *2 acyl side, *3 side chain or, on linkers, in order; H or OH if unused. Where a SMILES comes first, the peptide text is derived from it. Bridges are numbered along the chain shown (N, C = ends). Roman numbers before positions name the chains, in order. [ ]: non-standard residue; d: D form. Actinocin(1to9) = Cc1c2oc3c(C)ccc(C(=O)[*:2])c3nc-2c(C(=O)[*:1])c(N)c1=O; NMeV = CN[C@H](C(=O)O)C(C)C; Sar = CNCC(=O)O

Turning to `C=CC(C)(C)c1cc(CCCc2cc(O)c3c(c2CC=C(C)C)C=CC(C)(C)O3)c(O)cc1O` [KAZINOL K], the EC50 with HT-3 was 8.6 µg/mL (≈ 18.6 µM).

Take `C=CC(C)(C)c1cc(CCCc2cc(O)c3c(c2CC=C(C)C)CCC(C)(C)O3)c(O)cc1O` [KAZINOL D]: the EC50 in assay [1] was 3.3 µg/mL (≈ 7.1 µM); in the assay on HT-3, 3.6 µg/mL (≈ 7.75 µM); with 212 (Mus musculus), 7 µg/mL (≈ 15.1 µM).

Turning to `Cc1c2oc3c(C)ccc(C(=O)N[C@@H]4C(=O)N[C@H](C(C)C)C(=O)N5CCC[C@H]5C(=O)N(C)CC(=O)N(C)[C@@H](C(C)C)C(=O)O[C@@H]4C)c3nc-2c(C(=O)N[C@@H]2C(=O)N[C@H](C(C)C)C(=O)N3CCC[C@H]3C(=O)N(C)CC(=O)N(C)[C@@H](C(C)C)C(=O)O[C@@H]2C)c(N)c1=O` [DACTINOMYCIN] (I: T[dV]P[Sar][NMeV] / II: T[dV]P[Sar][NMeV]; ester I:1-I:C, II:1-II:C; linker I:N-II:N via Actinocin(1to9)), the values for the EC50 (in assay [1]; with T-24; in the assay on Ca-Ski) were 0.0014 µg/mL (≈ 0.00112 µM), 0.0015 µg/mL (≈ 0.00119 µM) and 0.0019 µg/mL (≈ 0.00151 µM), respectively. The ED50 in the assay with HT-3 came to 5.6 ×10⁻⁴ ug/ml; in the assay on SiHa, 8.1 ×10⁻⁴ ug/ml.

As to `Oc1ccc(C2CCc3ccc(O)cc3O2)cc1` (stereo not given), the EC50 in the assay on HT-3 was found to be 11.6 µg/mL (≈ 47.9 µM); in the assay on SiHa it was 8.9 µg/mL (≈ 36.7 µM); in the assay with Ca-Ski, 17.4 µg/mL (≈ 71.8 µM).

As for `C=CC(C)(C)c1cc2c(cc1O)OC(c1cc(O)c3c(c1CC=C(C)C)CC(O)C(C)(C)O3)CC2` (stereo not given), the EC50 with HT-3 came to 9.3 µg/mL (≈ 19.4 µM); in the assay on SiHa, 9.3 µg/mL (≈ 19.4 µM); in the assay on Ca-Ski it was 8.2 µg/mL (≈ 17.1 µM).

Turning to `C=CC(C)(C)c1cc2c(cc1O)OC(c1cc(CC=C(C)C)c(O)c(O)c1CC=C(C)C)CC2` (stereo not given) [KAZINOL Q], the EC50 in assay [1] came to 3.5 µg/mL (≈ 7.57 µM); with T-24 it was 2.3 µg/mL (≈ 4.97 µM); in the assay with HT-3, 4.3 µg/mL (≈ 9.29 µM); in the assay with SiHa, 4.7 µg/mL (≈ 10.2 µM); in the assay on 212 (Mus musculus), 3.8 µg/mL (≈ 8.21 µM).
